Broadly, the IC50 is the concentration at which inhibition is half-maximal. Higher therefore signals weaker potency in that assay.

18 molecules from ChEMBL document CHEMBL1221182, “Functional characterization of IRESes by an inhibitor of the RNA helicase eIF4A” (Nat Chem Biol, 2006) can be followed below.

Bounds are passed on as bounds.

Eukaryotic initiation factor 4A-I, sequence (P60843 whole entry): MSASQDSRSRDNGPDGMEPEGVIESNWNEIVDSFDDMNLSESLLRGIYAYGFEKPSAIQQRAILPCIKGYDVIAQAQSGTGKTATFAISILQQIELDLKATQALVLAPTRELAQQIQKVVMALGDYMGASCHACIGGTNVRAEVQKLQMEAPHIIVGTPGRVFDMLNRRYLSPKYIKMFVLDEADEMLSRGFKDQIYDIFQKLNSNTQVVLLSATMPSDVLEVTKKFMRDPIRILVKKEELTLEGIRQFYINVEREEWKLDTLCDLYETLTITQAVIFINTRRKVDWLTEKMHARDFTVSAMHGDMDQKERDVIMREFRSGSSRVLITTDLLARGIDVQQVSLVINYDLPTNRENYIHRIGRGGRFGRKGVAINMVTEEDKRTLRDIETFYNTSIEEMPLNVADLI

The target in this experiment is Eukaryotic initiation factor 4A-I (Mus musculus, UniProt P60843). Description: Inhibition of eIF4A-mediated cap-dependent protein synthesis in FF-HCV-Ren mRNA transfected Swiss mouse Krebs2 cell extract by [35S]methionine metabolic labeling study. The procedure, abridged:
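Cell-free translation in Krebs-2 extracts programmed with capped bicistronic FF-HCV-Ren transcript: cap-dependent firefly cistron, HCV IRES-driven renilla cistron. Final mRNA 5 µg ml⁻¹, K⁺ 100 mM, compound titrated. Controls carry a matched final DMSO level. Products labeled with [³⁵S]methionine, separated by 10% SDS-PAGE, and autoradiographed. Luciferase activities are read by luminometer and expressed relative to vehicle reactions.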
For `CC(=O)O[C@@H]1CC[C@@]2(C)[C@@H](CC[C@@H]3[C@@H]2[C@@H](O)C[C@@]2(C)[C@H]3C[C@@H]3O[C@]4(C[C@H](C)C(C)(C)O4)[C@](C)(O)[C@@H]32)C1`, the IC50 was greater than 100 µM.
In turn, `CC(=O)O[C@@H]1CC[C@@]2(C)[C@@H](CC[C@@H]3[C@@H]2[C@@H](OC(C)=O)C[C@@]2(C)[C@H]3C[C@@H]3O[C@]4(C[C@H](C)C(C)(C)O4)[C@](C)(O)[C@@H]32)C1` yielded an IC50 greater than 100 µM.
For `C[C@H]1C[C@]2(O[C@H]3C[C@H]4[C@@H]5CC[C@H]6C[C@H](O)CC[C@]6(C)[C@H]5C(=O)C[C@]4(C)[C@H]3[C@@]2(C)O)OC1(C)C`, the 50% inhibitory concentration (IC50) was greater than 100 µM.
Molecule `C[C@H]1C[C@]2(O[C@H]3C[C@H]4[C@@H]5CC[C@H]6CC(=O)CC[C@]6(C)[C@H]5C(=O)C[C@]4(C)[C@H]3[C@@]2(C)O)OC1(C)C` returned a concentration for half-maximal inhibition (IC50) greater than 100 µM.
As for `C[C@H]1C[C@]2(O[C@H]3C[C@H]4[C@@H]5CC[C@H]6C[C@H](O)[C@H](OC(=O)CCCC(=O)O)C[C@]6(C)[C@H]5[C@@H](O)C[C@]4(C)[C@H]3[C@@]2(C)O)OC1(C)C`, the figure is 35 µM; as for `CC(=O)O[C@@H]1CC[C@@]2(C)[C@@H](CC[C@@H]3[C@@H]2[C@@H](O)C[C@@]2(C)[C@H]3C[C@@H]3O[C@@]4(C[C@H](C)C(C)(C)O4)[C@](C)(O)[C@@H]32)C1`, 10 µM.
`CC(=O)O[C@@H]1CC[C@@]2(C)[C@@H](CC[C@@H]3[C@@H]2[C@@H](OC(C)=O)C[C@@]2(C)[C@H]3C[C@@H]3O[C@@]4(C[C@H](C)C(C)(C)O4)[C@](C)(O)[C@@H]32)C1`: it took 64 µM to reach half-maximal inhibition (IC50).
Molecule `C[C@H]1C[C@@]2(O[C@H]3C[C@H]4[C@@H]5CC[C@H]6C[C@H](O)CC[C@]6(C)[C@H]5C(=O)C[C@]4(C)[C@H]3[C@@]2(C)O)OC1(C)C` came in with an IC50 of 9 µM.
As for `C[C@H]1C[C@@]2(O[C@H]3C[C@H]4[C@@H]5CC[C@H]6CC(=O)CC[C@]6(C)[C@H]5C(=O)C[C@]4(C)[C@H]3[C@@]2(C)O)OC1(C)C`, the figure is 52 µM; as for `C[C@H]1C[C@@]2(O[C@H]3C[C@H]4[C@@H]5CC[C@H]6C[C@H](O)[C@H](O)C[C@]6(C)[C@H]5[C@@H](O)C[C@]4(C)[C@H]3[C@@]2(C)O)OC1(C)C`, 1.7 µM.
The molecule `C[C@H]1C[C@@]2(O[C@H]3C[C@H]4[C@@H]5CC[C@H]6C[C@H](O)[C@H](OC(=O)CCCC(=O)O)C[C@]6(C)[C@H]5[C@@H](O)C[C@]4(C)[C@H]3[C@@]2(C)O)OC1(C)C` showed an IC50 of 2.6 µM.
As for `CC(=O)O[C@@H]1C[C@@]2(C)[C@@H](CC[C@@H]3[C@@H]2[C@@H](O)C[C@@]2(C)[C@H]3C[C@@H]3O[C@@]4(C[C@H](C)C(C)(C)O4)[C@](C)(O)[C@@H]32)C[C@@H]1O`, the figure is 1.5 µM; as for `C[C@H]1C[C@]2(O[C@H]3C[C@H]4[C@@H]5CC[C@H]6C[C@H](O)[C@H](O)C[C@]6(C)[C@H]5[C@@H](O)C[C@]4(C)[C@H]3[C@@]2(C)O)OC1(C)C`, 19 µM; as for `CC(=O)O[C@H]1C[C@@H]2CC[C@@H]3[C@H]([C@@H](O)C[C@@]4(C)[C@H]3C[C@@H]3O[C@]5(C[C@H](C)C(C)(C)O5)[C@](C)(O)[C@@H]34)[C@@]2(C)C[C@H]1O`, 52 µM.
`CC(=O)O[C@H]1C[C@@H]2CC[C@@H]3[C@H]([C@@H](O)C[C@@]4(C)[C@H]3C[C@@H]3O[C@@]5(C[C@H](C)C(C)(C)O5)[C@](C)(O)[C@@H]34)[C@@]2(C)C[C@H]1O` returned an IC50 of 1.7 µM.
As for `CC(=O)O[C@@H]1C[C@@]2(C)[C@@H](CC[C@@H]3[C@@H]2[C@@H](O)C[C@@]2(C)[C@H]3C[C@@H]3O[C@]4(C[C@H](C)C(C)(C)O4)[C@](C)(O)[C@@H]32)C[C@@H]1O` [EPIHIPPURIN 1], the figure is greater than 100 µM; as for `C[C@H]1C[C@]2(O[C@H]3C[C@H]4[C@@H]5CC[C@H]6C[C@H](O)CC[C@]6(C)[C@H]5[C@@H](O)C[C@]4(C)[C@H]3[C@@]2(C)O)OC1(C)C` [EPIHIPPURISTANOL], greater than 100 µM; as for `CC(=O)O[C@@H]1CC[C@@]2(C)[C@@H](CC[C@@H]3[C@@H]2[C@@H](O)C[C@]24[C@H](O)O[C@]5(C)[C@H]2[C@H](C[C@@H]34)O[C@]52C[C@H](C)C(C)(C)O2)C1` [HIPPURISTANOHEMIACETAL], 91 µM.
